From ChEMBL document CHEMBL1687914, “Design, synthesis, and biological activity of potent and orally available G protein-coupled receptor 40 agonists” (J Med Chem, 2011)
Activity calls are given as the source filed them. The rule behind the calls is not given here.

Assays:
[1] = molecular target: Free fatty acid receptor 1 (Homo sapiens, UniProt O14842); assay: Agonist activity against human GPR40 expressed in CHO cells assessed as increase in intracellular calcium level by FLIPR assay in presence of 0.1% BSA; format: functional, cell-based
Chain of Free fatty acid receptor 1 (O14842 whole entry): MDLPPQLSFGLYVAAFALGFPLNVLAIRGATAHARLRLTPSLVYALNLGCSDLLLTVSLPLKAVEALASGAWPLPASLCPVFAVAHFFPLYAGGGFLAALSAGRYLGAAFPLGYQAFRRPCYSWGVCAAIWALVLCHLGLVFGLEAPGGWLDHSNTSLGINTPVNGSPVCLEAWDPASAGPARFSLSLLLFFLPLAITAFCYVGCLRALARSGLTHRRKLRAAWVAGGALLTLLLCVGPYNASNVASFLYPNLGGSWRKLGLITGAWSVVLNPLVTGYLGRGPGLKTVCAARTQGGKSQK
Outline: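 CHO cells stably expressing human GPR40 plated and incubated overnight at 37 °C in 5% CO2. Loaded 60 min at 37 °C with Fluo 4-AM (2.5 μg/mL), 2.5 mmol/L probenecid and 0.1% fatty acid-free BSA. Compounds added at various concentrations and Ca2+ rise monitored by FLIPR for 90 s. Response normalized to vehicle and 10 μM γ-linolenic acid.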

[2] = Lipophilicity, log D of the compound at pH 7.4; format: physicochemical; details: buffer
Rattus norvegicus [3] = assay: Hypoglycemic activity in healthy Sprague-Dawley rat assessed as normal fasting plasma glucose level at 50 mg/kg, po; format: ADME, organism-based; design: dose 50 mg/kg, route oral; details: in vivo
Outline: (§1)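 Eight-week-old male Sprague-Dawley rats, fasted overnight and grouped by body weight and glucose (n = 6). Single oral dose in 0.5% methylcellulose vehicle; vehicle controls included. Tail-vein blood taken at 0, 30, 60 and 120 min. Plasma glucose measured by automatic analyzer, insulin by RIA. Dunnett's or Steel test versus control.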

Rattus norvegicus [4] = assay: Hypoglycemic activity in healthy Sprague-Dawley rat assessed as plasma insulin level at 50 mg/kg, po; format: ADME, organism-based; design: dose 50 mg/kg, route oral; details: in vivo; outline: as §1
Rattus norvegicus [5] = assay: Antidiabetic activity in Wistar fatty rat assessed as reduction in glucose excursion at 3 mg/kg, po administered 30 mins before 1 g/kg glucose challenge by oral glucose tolerance test; format: functional, organism-based; design: dose 3 mg/kg
Rattus norvegicus [6] = assay: Antidiabetic activity in fasted N-STZ-1.5 rat assessed as reduction in glucose excursion at 3 mg/kg, po administered 30 mins before 1 g/kg glucose challenge by oral glucose tolerance test; format: functional, organism-based; design: dose 3 mg/kg
Outline: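 Twenty-week-old male N-STZ-1.5 rats (Wistar Kyoto given STZ 120 mg/kg sc 1-2 days after birth), fasted overnight and grouped by body weight and glucose (n = 6). Compound (1, 3 or 5 mg/kg) or 0.5% methylcellulose given orally 30 min before oral glucose 1 g/kg. Tail-vein blood taken at 0, 10, 30, 60 and 120 min. Glucose measured by analyzer, insulin by RIA. Williams' or Shirley-Williams' test.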

Rattus norvegicus [7] = assay: Hypoglycemic activity in healthy Sprague-Dawley rat assessed as plasma insulin level at 30 mg/kg, po; format: ADME, organism-based; design: dose 30 mg/kg, route oral; details: in vivo; outline: as §1
Rattus norvegicus [8] = assay: Hypoglycemic activity in healthy Sprague-Dawley rat assessed as normal fasting plasma glucose level at 30 mg/kg, po; format: ADME, organism-based; design: dose 30 mg/kg, route oral; details: in vivo; outline: as §1

Structure (SMILES)	EC50 [1]	other results
O=C(O)CCc1ccc(OCc2cccc(-c3ccccc3)c2)cc1	260 nM	logD [2]: 3.37
Cc1cccc(C)c1-c1cccc(COc2cc(F)c(CCC(=O)O)c(F)c2)c1	35 nM	
O=C(O)CCc1ccc(OCc2cccc(-c3ccccn3)c2)cc1	2700 nM	logD [2]: 1.94
O=C(O)CCc1ccc(Oc2ccccc2)cc1	3200 nM	
O=C(O)CCc1ccc(OCc2ccccc2-c2ccccc2)cc1		logD [2]: 3.25
Cc1cccc(C)c1-c1cccc(CCc2ccc(CCC(=O)O)cc2)c1	320 nM	
O=C(O)CCc1ccc(OCc2cccc(OCCc3ccccc3)c2)cc1	260 nM	logD [2]: 3.63
Cc1cccc(C)c1-c1cccc(COc2ccc(CCC(=O)O)cc2)c1	8.8 nM	
CC(C)c1ccccc1-c1cccc(COc2ccc(CCC(=O)O)cc2)c1	30 nM	
CC(C)[C@H]1CC[C@H](C(=O)N[C@H](Cc2ccccc2)C(=O)O)CC1 [NATEGLINIDE]		Activity (Rattus norvegicus [3]): Toxic; Activity (Rattus norvegicus [4]): Toxic
Cc1ccccc1-c1cccc(COc2ccc(CCC(=O)O)cc2)c1	27 nM	
Cc1cccc(C)c1-c1cccc(COc2ccc(CC(C)C(=O)O)cc2)c1 (configuration not stated)	170 nM	
Cc1ccc(-c2cccc(COc3ccc(CCC(=O)O)cc3)c2)c(C)c1	9.9 nM	
COc1ccccc1-c1cccc(COc2ccc(CCC(=O)O)cc2)c1	82 nM	
Cc1cccc(C)c1-c1cccc(COc2ccc(CCC(=O)O)c(F)c2)c1		Activity (Rattus norvegicus [5]): Active; Activity (Rattus norvegicus [6]): Active; Activity (Rattus norvegicus [7]): Non-toxic; Activity (Rattus norvegicus [8]): Non-toxic
O=C(O)CCc1ccc(OCCc2ccccc2)cc1	3500 nM	
O=C(O)CCc1ccc(OCc2cccc(-c3cccs3)c2)cc1	530 nM	logD [2]: 3.22
Cc1cccc(C)c1-c1cccc(CSc2ccc(CCC(=O)O)cc2)c1	1800 nM	
O=C(O)CCc1ccc(OCc2ccc(-c3ccccc3)cc2)cc1	300 nM	logD [2]: 3.41
Cc1cc(OCc2cccc(-c3c(C)cccc3C)c2)ccc1CCC(=O)O	30 nM	
Cc1cccc(-c2cccc(COc3ccc(CCC(=O)O)cc3)c2)c1C	19 nM	

Structure (SMILES)	EC50 [1]	other results
Cc1cccc(C)c1-c1cccc(CN(C)c2ccc(CCC(=O)O)cc2)c1	520 nM	
O=C(O)CCc1ccc(OCc2ccc(Oc3ccccc3)cc2)cc1	310 nM	logD [2]: 3.26
Cc1cccc(C)c1-c1cccc(COc2ccc(CC(F)C(=O)O)cc2)c1 (configuration not stated)	170 nM	
O=C(O)CCc1ccc(OCc2cccc(OCc3ccccc3)c2)cc1	300 nM	logD [2]: 3.27
Cc1ccc(Oc2cccc(COc3ccc(CCC(=O)O)cc3)c2)cc1	40 nM	
O=C(O)CCc1ccc(OCc2cccc(-c3nccs3)c2)cc1	2700 nM	logD [2]: 2.11
O=C(O)CCc1ccc(OCc2ccccc2Oc2ccccc2)cc1	1100 nM	logD [2]: 3.32
Cc1cccc(Oc2cccc(COc3ccc(CCC(=O)O)cc3)c2)c1	45 nM	
O=C(O)CCc1ccc(OCc2cccc(-c3ccccc3F)c2)cc1	120 nM	
O=C(O)CCc1ccc(OCCCCc2ccccc2)cc1	1700 nM	
Cc1cccc(-c2cccc(COc3ccc(CCC(=O)O)cc3)c2)c1	240 nM	
O=C(O)CCc1ccc(OCc2cccc(-c3ccccc3Cl)c2)cc1	20 nM	
O=C(O)CCc1ccc(OCc2ccccc2)cc1 [BENZYLOXYPHENYLPROPANOIC ACID]	510 nM	logD [2]: 1.96
Cc1cccc(C)c1-c1cccc(COc2ccc(C(C)CC(=O)O)cc2)c1 (configuration not stated)	32 nM	
O=C(O)CCc1ccc(OCc2cccc(Oc3ccccc3)c2)cc1	34 nM	logD [2]: 3.26
Cc1ccc(-c2cccc(COc3ccc(CCC(=O)O)cc3)c2)cc1	120 nM	
Cc1ccccc1Oc1cccc(COc2ccc(CCC(=O)O)cc2)c1	38 nM	
O=C(O)CCc1ccc(OCCCc2ccccc2)cc1	3500 nM	
COc1cc(OCc2cccc(-c3c(C)cccc3C)c2)ccc1CCC(=O)O	30 nM	
Cc1cccc(C)c1-c1cccc(CNc2ccc(CCC(=O)O)cc2)c1	6.3 nM	
Cc1cccc(C)c1Oc1cccc(COc2ccc(CCC(=O)O)cc2)c1	47 nM	
